Source: PubChem (several laboratories)
CHOP UPR activ = apoptotic UPR (CHOP) activation; activation, % at 10 µM; AID 449763; 330,000 compounds, 0.34% hits; CHO-CHOP luciferase reporter, luminescence; percent of tunicamycin response over DMSO baseline;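 active = at 10 µM dose, activation of 40% or more, normalized to positive control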;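 note: 100% = tunicamycin at 10 µg/mL and 0% = DMSO alone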
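Assay system: CHO cells with stable CHOP pathway luciferase reporter; Buffer or medium: F12 plus 10% serum; Times: 16-18 h cell attachment, then 6 h compound exposure, 37 °C; Signal: luciferase luminescence; Read-out basis: percent activation relative to tunicamycin control; Control set: tunicamycin high control, DMSO low control.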
697 NFkB inh = lowers PMA/ionomycin-induced NF-kB signal in 697 B cells; 697 B-cell NF-kB luciferase reporter, 16 h; inhibition, % at 4 µM; 330,000 compounds, 0.33% hits; AID 435022; in the data active = inhibition above about 35%
UPR XBP1 act = activators of adaptive arm of unfolded protein response (XBP1). 330,000 compounds, 0.33% hits. activation, % at 20 µM. CHO-XBP1 luciferase reporter, IRE1-XBP1 UPR activation, luminescence; percent of tunicamycin response, DMSO as zero;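 active = versus positive control, 20 µM dose yields 30% or more activation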;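 note: 100% = tunicamycin at 10 µg/mL and 0% = DMSO only wells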
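Material: IRE1-XBP1 luciferase reporter CHO line / Quantity: one thousand reporter cells per well / Buffer or medium: F12 with 10% serum / Compound: 20 µM single concentration, DMSO 1% / Times: 6 h treatment, 37 °C / Detection: Steady-Glo luciferase glow luminescence, 10 min after reagent addition / Benchmarks: tunicamycin high, DMSO low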
CHOP inh = blocks CHOP induction under ER stress; CHO-K1 CHOP-promoter luciferase, tunicamycin-induced, 15-18 h; inhibition, % at 10 µM; 220,000 compounds, 3.8% hits;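 active = compounds that reduced the stress-induced luciferase reporter signal by more than about 70% of percent inhibition, limit read from the data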;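 note: 0% = tunicamycin plus vehicle and 100% = wells without tunicamycin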
Jurkat NFkB inh = lowers PMA/ionomycin-induced NF-kB signal in Jurkat cells; 330,000 compounds, 0.53% hits; PMA/ionomycin-induced NF-kB luciferase reporter, luminescence; inhibition, % at 4 µM; AID 435003; in the data active = inhibition above about 50%
Jurkat NFkB conf = lowers PMA/ionomycin-induced NF-kB signal in Jurkat cells; Jurkat NF-kB luciferase, 16 h; AID 435020; shares compounds with Jurkat NFkB inh; 2,700 compounds, 27% hits; inhibition, % at 4 µM;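 active = inhibition reaching about 45% at 4 µM in either replicate, limit read from the data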;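 note: plate controls were PMA/ionomycin stimulated DMSO wells for no effect and unstimulated DMSO wells for full effect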
The depositor's hits bear a star; / = no result shown. The sample as a whole holds a higher share of hits than the screen did.

SMILES	CHOP UPR activ	697 NFkB inh	UPR XBP1 act	CHOP inh	Jurkat NFkB inh	Jurkat NFkB conf
CCc1ccc(-c2cc(C)no2)cc1S(=O)(=O)NCc1ccccc1OC	-2.2	-18.0	-4.1	/	-7.6	/
O=C(NCc1ccco1)C1CC(c2cc(C(F)(F)F)cc(C(F)(F)F)c2)=NO1 (centres undefined)	-0.7	-28.2	8.5	7.9	61.9*	19.6
CCc1ccc2nc(SCC(=O)Nc3ccccc3N3CCOCC3)c(C#N)cc2c1	0.3	5.7	2.3	-5.5	66.9*	23.7
O=C(O)/C=C/c1cn(-c2ccccc2)nc1-c1cc2ccccc2oc1=O	3.3	-154.4	0.2	-13.3	-164.2	-95.3
COc1ccccc1C(=O)Nc1ccc2c(c1)nc(CCNC(=O)c1ccccc1)n2C	3.2	-28.2	6.0	-31.2	53.7*	29.1
COc1cc2nc(NC(=O)c3ccco3)sc(=O)c2cc1OC	-0.6	24.3	-0.2	-1.4	79.6*	88.9*
Cc1cccc(C(=O)N[C@H](C(=O)Nc2nc3ccccc3[nH]2)C(C)C)c1	-1.1	-9.8	14.0	12.2	60.1*	37.3
COc1ccc(-c2cc(-c3ccccc3O)[nH]n2)cc1OC	3.6	-146.8	8.8	-37.5	-155.8	-86.5
CCCCCCCCCCCCCCCCCC(=O)NCC(COP(=O)([O-])OCC[N+](C)(C)C)OCC (centres undefined)	/	/	/	-17.8	/	/
S=C(c1ccc(-c2ccc(Br)cc2)o1)N1CCCCC1	1.6	-180.5	4.8	24.2	-174.8	-114.8
CCCC(=O)NC(c1ccc(OC)c(OC)c1)c1cc(Cl)c2cccnc2c1O (centres undefined)	-0.6	-13.6	1.5	32.3	-8.4	/
COc1ccccc1N=C1SC(C(=O)Nc2cccc(Cl)c2Cl)C(N)=C1C(N)=O (centres undefined)	-0.7	-16.5	-2.5	-12.2	57.8*	0.2
O=C(OCCN1C(=O)c2cccc3c(N4CCOCC4)ccc(c23)C1=O)c1ccc(Cl)cc1	1.7	-55.7	9.7	0.1	64.3*	37.4
Cc1cc(N2CCOCC2)ccc1/C=C1\SC(=O)N(C(C)C)C1=O	1.5	-101.1	4.1	56.0	-170.3	-57.7
COc1ccc(S(=O)(=O)N2c3ccc(F)cc3CCC2C)cc1 (centres undefined)	-0.8	7.2	21.8	/	39.9	/
Cc1ccc(-c2cn(-c3ccccc3)c(SCC(=O)NC3CCS(=O)(=O)C3)n2)cc1C (centres undefined)	6.5	-205.2	0.5	5.9	-159.7	-119.2
CCOC(=O)c1c(C)[nH]c(C(=O)OCC(=O)Nc2cc(C)ccc2OC)c1C	0.0	-25.1	1.9	14.0	-6.3	/
O=C1N=c2ccc([N+](=O)[O-])cc2=C1c1sc(=O)[nH]c1O	0.5	-25.6	-3.5	/	-0.7	/
COc1cccc(NC(=S)N(CCc2nc3cc(C)c(C)cc3[nH]2)Cc2cccnc2)c1	1.9	7.6	2.1	22.9	-9.5	/
CCOC(=O)c1ccc(Nc2cnc3ccccc3n2)cc1	1.6	-115.5	2.5	-34.2	-150.1	-115.8
CCCc1nc2oc3c(NCCCN(C)C)ncnc3c2c2c1CCCC2	1.2	-28.8	3.9	3.0	89.7*	8.8
Cc1c(C(=O)OC2CCC(C)CC2)[nH]c2c1C(=O)CCC2 (centres undefined)	0.9	-218.0	-1.2	-4.5	-214.9	-120.3
CC(=O)c1cc2c(cc1NC(=O)c1cc(C)nn1-c1ccccc1)OCO2	-1.3	-63.0	4.5	30.6	55.2*	24.4
Nc1c(C(=O)Nc2cccc(C(=O)O)c2)sc2nc3c(cc12)CCCC3	-9.0	16.2	-16.0	/	69.7*	-54.3
CC(=O)Nc1ccc(NC(=O)CSc2ccc(-c3ccco3)nn2)cc1	-1.4	7.5	-1.1	5.3	0.2	/
Cc1ccc(CNC(=O)C2CCN(S(=O)(=O)c3ccc(Br)s3)CC2)cc1	2.2	-8.4	-1.2	/	-7.6	/
CCC(C)(C)NC(=O)C1CCCN(S(=O)(=O)c2ccc3c(c2)CC(C)N3C(=O)C2CC2)C1 (centres undefined)	0.9	15.0	-3.4	/	9.1	/
O=C(Nc1ccc(Br)c2ccccc12)c1ccc2ccccc2c1O	/	/	/	63.1	/	/
Cc1cc(C)c(/C=N/NC(=O)c2nnn(-c3nonc3N)c2COc2ccc(F)cc2)c(C)c1	1.8	-4.1	-1.0	-6.4	-6.8	/
